Measurements: ChEMBL document CHEMBL2157991, “Synthesis and pharmacological evaluation of 2,4-dinitroaryldithiocarbamate derivatives as novel monoacylglycerol lipase inhibitors” (J Med Chem, 2012)
Changes are numbered by the printed parent chain. Active and inactive are the calls of the source. No cut-off for these calls is given here.

Columns and labels:
[1] = target: T1, Monoglyceride lipase (Homo sapiens, UniProt Q99685); test: Inhibition of human recombinant MAGL using [3H]-2-OG as substrate after 10 mins by liquid scintillation counter
T1 sequence (Q99685 whole entry): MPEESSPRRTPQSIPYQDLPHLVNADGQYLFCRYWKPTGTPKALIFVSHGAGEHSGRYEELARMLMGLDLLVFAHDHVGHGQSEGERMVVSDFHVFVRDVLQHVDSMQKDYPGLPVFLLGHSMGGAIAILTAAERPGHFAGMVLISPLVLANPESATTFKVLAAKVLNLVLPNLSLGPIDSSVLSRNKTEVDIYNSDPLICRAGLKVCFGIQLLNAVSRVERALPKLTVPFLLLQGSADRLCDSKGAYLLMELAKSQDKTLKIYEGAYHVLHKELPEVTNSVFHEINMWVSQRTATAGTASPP
Method in brief: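 Purified recombinant hMAGL (5 ng; Tris pH 8.0, 50 mM, 0.1% BSA) with inhibitor in DMSO and [3H]-2-OG (10 μM), 10 min at 37 °C; stopped with ice-cold methanol–chloroform, aqueous-phase radioactivity by liquid scintillation, no-enzyme blanks subtracted; pIC50 from dose–response, mean ± SEM of three experiments in duplicate.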

[2] = organism: Homo sapiens; test: Selectivity ratio of IC50 for human recombinant FAAH to IC50 for human recombinant MAGL
[3] = system: T2, Monoglyceride lipase (Homo sapiens), Q99685 [C201A]; test: Inhibition of human MAGL C201A mutant expressed in Escherichia coli
T2 sequence (whole entry): T1 sequence (Q99685 whole entry) with C201A
Method in brief: (§1)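 Homogenates of E. coli expressing wild-type or C201A, C208A, C242A or C208A/C242A mutant MAGL used as enzyme source in the [3H]-2-OG hydrolysis assay; n = 3 in duplicate.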

[4] = target: T3, Monoglyceride lipase (Mus musculus) (UniProt O35678); test: Inhibition of MAGL in mouse B16 cells assessed as increase in 2-arachidonoylglycerol level at 10 uM after 8 hrs by isotope dilution HPLC-MS method; type: cell-based
T3 sequence (whole entry): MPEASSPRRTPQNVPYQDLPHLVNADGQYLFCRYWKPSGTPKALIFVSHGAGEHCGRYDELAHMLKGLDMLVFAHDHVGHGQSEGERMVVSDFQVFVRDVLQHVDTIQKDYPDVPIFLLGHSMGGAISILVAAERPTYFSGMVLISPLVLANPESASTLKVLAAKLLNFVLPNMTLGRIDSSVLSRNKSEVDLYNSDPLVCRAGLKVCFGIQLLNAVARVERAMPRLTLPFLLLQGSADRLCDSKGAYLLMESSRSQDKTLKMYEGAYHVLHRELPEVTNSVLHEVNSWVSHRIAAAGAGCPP
Method in brief: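 Murine B16 melanoma cells (MEMα, 10% FBS, 37 °C, 5% CO2), 5 × 10^6 cells/condition seeded 12 h, then exposed 8 h to 10 μM inhibitor or 0.1% DMSO in 1% FBS medium; cells plus medium extracted with chloroform–methanol with d5-2-AG, silica SPE cleanup, 2-AG quantified by APCI-positive HPLC–MS isotope dilution, normalized to vehicle.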

[5] = system: T4, Monoglyceride lipase (Homo sapiens), Q99685 [C242A]; test: Inhibition of human MAGL C242A mutant expressed in Escherichia coli; method in brief: as §1
T4 sequence (whole entry): T1 sequence (Q99685 whole entry) with C242A

[6] = target: T5, Monoglyceride lipase (Homo sapiens) (UniProt Q99685); test: Inhibition of MAGL at 10^-4.5 to 10^-5 M after 30 mins by liquid scintillation counter in presence of DTT
T5 sequence (whole entry): T1 sequence (Q99685 whole entry)
Method in brief: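 Purified MAGL (3 ng; Tris pH 8.0, 50 mM, 0.1% BSA) preincubated 10 min at room temperature with inhibitor at 10−4.5 and 10−5 M or DMSO; DTT (10−2 M) then added, 15 min at 37 °C, before [3H]-2-OG hydrolysis assay as standard; activity normalized to respective control, n analysed by one-way ANOVA with Bonferroni test.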

[7] = system: T6, Monoglyceride lipase (Homo sapiens), Q99685 [C208A]; test: Inhibition of human MAGL C208A mutant expressed in Escherichia coli; method in brief: as §1
T6 sequence (whole entry): T1 sequence (Q99685 whole entry) with C208A

IC50 [1]: 155 nM
Ratio IC50 [2]: 11
inhibition [3]: Active
inhibition [4]: Active
inhibition [5]: inactive
inhibition [6]: inactive
inhibition [7]: inactive
Compound: CC(C)(C)c1ccc(CN2CCN(C(=S)Sc3ccc([N+](=O)[O-])cc3[N+](=O)[O-])CC2)cc1
